NR2E3 ag-1: activates human NR2E3 receptor; Q9Y5X4; AID 602229; inhibition of corepressor binding, % at 3.98 µM; CHO-S Gal4-NCOR/VP16-NR2E3 two-hybrid, luciferase; 360,000 tested, 0.35% active;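 active = inhibition above the mean of all tested compounds plus 3 SD, cut at about 70% in these data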;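 also: 0% = DMSO with NR2E3 transfected cells and 100% = cells lacking NR2E3 construct; higher means lower luciferase signal from less NR2E3 corepressor binding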
Target sequence (Q9Y5X4 whole entry, looked up, the tested form may be a part): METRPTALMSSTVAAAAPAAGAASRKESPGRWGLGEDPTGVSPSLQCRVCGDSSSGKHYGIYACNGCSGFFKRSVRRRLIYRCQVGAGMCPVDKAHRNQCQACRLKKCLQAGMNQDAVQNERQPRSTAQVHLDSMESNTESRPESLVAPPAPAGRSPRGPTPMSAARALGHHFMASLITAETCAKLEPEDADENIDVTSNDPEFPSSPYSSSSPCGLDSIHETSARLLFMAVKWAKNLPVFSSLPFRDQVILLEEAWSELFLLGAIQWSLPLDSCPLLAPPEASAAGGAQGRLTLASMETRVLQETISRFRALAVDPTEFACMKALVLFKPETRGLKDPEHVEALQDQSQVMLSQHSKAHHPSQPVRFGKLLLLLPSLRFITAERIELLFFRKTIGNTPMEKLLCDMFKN
JMJD2C inh: blocks human GASC-1 demethylase activity; GST-JMJD2C(1-420) H3K9me3 demethylation, DELFIA europium; inhibition, % at 2.35 µM; Q9H3R0; 330,000 tested, 0.069% active;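 active = more than half of a compound's replicate wells show inhibition beyond 50%, single wells judged on their own value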;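 also: signal counts dimethyl H3K9 product captured on neutravidin plate; 0% = median of DMSO wells and 100% = 0.3 times that DMSO median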
NR2E3 ag-2: NR2E3 (human) agonism. Q9Y5X4. 320,000 tested, 0.12% active. GST-NR2E3/biotin-RetCOR TR-FRET, 1536-well. inhibition of corepressor binding, % at 4.78 µM;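 active = percent inhibition above the cutoff of mean plus 3 SD of all tested compounds, set per screening campaign, cut at about 20% in these data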;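 also: 0% = DMSO wells and 100% = biotin wells as full block of FRET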
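Material: NR2E3–RetCOR corepressor complex | Quantity: 1.35 nM GST-tagged NR2E3 final | Schedule: 5 h at 4 °C | Replication: Singlicate compound wells | Reagent: RetCOR corepressor, biotinylated, 7 nM | Controls: Biotin wells as high control, 0.6% DMSO wells as low control | Signal: TR-FRET, Eu(K)-anti-GST donor, streptavidin-D2 acceptor, ex 340, em 617/671 nm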
DAX1 inh-1: DAX1 (NR0B1) inhibition, primary screen. inhibition, % at 6.8 µM. 370,000 tested, 1.1% active. HEK293T StAR-luciferase reporter, SF-1/DAX-1 repression relief;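 active = inhibition above the mean over all tested compounds plus 3 SD, cut at about 3.6% in these data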;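 also: 0% = DAX-1 cells with DMSO and 100% = cells lacking DAX-1 with DMSO; higher inhibition means more luminescence from relief of DAX-1 repression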
SMARCA2 act: activators of SMARCA2 function; MG213 cells, MMTV-luciferase reporter, dexamethasone, overnight; activation, % at 9.1 µM; 370,000 tested, 1% active; in the data active = activation above about 7.8%;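 also: 0% = vehicle wells and 100% = reference activator wells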
DAX1 inh-2: NR0B1 (DAX1) inhibition | P51843 | HEK293 Gal4-DAX1 luciferase reporter, luminescence | inhibition, % at 6.75 µM | 340,000 tested, 0.99% active | AID 504766;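 active = inhibition above the mean over all tested compounds plus 3 SD, cut at about 4.2% in these data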;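 also: 0% = DAX1-transfected cells with DMSO and 100% = empty-vector control cells with DMSO; inhibition shows as a rise in luminescence from relieved DAX1 repression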
Target sequence (P51843 207-470 limits assumed): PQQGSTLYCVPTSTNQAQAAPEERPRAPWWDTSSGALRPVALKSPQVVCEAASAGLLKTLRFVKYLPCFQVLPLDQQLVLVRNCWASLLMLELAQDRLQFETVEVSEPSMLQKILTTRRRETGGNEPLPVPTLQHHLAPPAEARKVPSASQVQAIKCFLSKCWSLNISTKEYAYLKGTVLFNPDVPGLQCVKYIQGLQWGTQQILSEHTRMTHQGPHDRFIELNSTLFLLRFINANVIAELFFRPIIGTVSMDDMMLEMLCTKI
NR2E3 ag conf: confirmation of human NR2E3 agonists; shares compounds with NR2E3 ag-1; CHO-S mammalian two-hybrid NR2E3-NCOR, luciferase luminescence; inhibition, % at 3.98 µM; 2,300 tested, 51% active; AID 624378;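 active = average inhibition above a cutoff equal to the mean inhibition of all tested compounds plus one SD, cut at about 70% in these data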;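 also: 0% = DMSO in NR2E3 cells and 100% = DMSO in cells lacking NR2E3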
VP16 counter: reduces GAL4-VP16 reporter signal in NR2E3 counterscreen | shares compounds with NR2E3 ag-1 | CHO-S GAL4-VP16 luciferase reporter, luminescence | inhibition, % at 3.98 µM | 2,300 tested, 29% active;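 active = mean inhibition above a cutoff equal to the average over all tested compounds plus one standard deviation, cut at about 70% in these data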;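 also: luciferase from a UAS reporter driven by GAL4-VP16 transactivation; 0% = DMSO with VP16-transfected cells and 100% = DMSO with cells lacking VP16; higher means less reporter light so more repression of VP16 activity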
* = called active by the depositor; i = inactive; nt = not tested or not shown. A selection: hits, their analogues and other compounds. The true share with any hit is near 3.2%.

SMILES	NR2E3 ag-1	JMJD2C inh	NR2E3 ag-2	DAX1 inh-1	SMARCA2 act	DAX1 inh-2	NR2E3 ag conf	VP16 counter
COc1ccccc1NC(=O)NNC(=O)c1ccc2ccccc2c1	-3	-3	nt	-1	-4	0	nt	nt
CCc1cccc(CC)c1NC(=O)/C(C#N)=C/c1ccccc1C(F)(F)F	75*	-4	-1	0	-1	-1	67	61
Cc1ccc(/C=C/C(=O)NC(=S)N2CCN(C)CC2)cc1	-20	-10	2	0	0	-1	nt	nt
C=CCn1c(O)c(N=NC(=S)Nc2cccc(C)c2)c2ccccc21	80*	i	-4	-1	-6	-2	28	42
Cc1cccc(C)c1OCc1cc(C(=O)N(Cc2c(C)nn(C)c2C)C2CC2)no1	62	-1	-3	-1	-3	-2	61	58
C=CCN1C(=O)[C@H](CC(=O)N2CCCC2)[C@@]2(C(=O)OCC)CCCC=C12	nt	nt	nt	-1	-1	nt	nt	nt
CC(C)C1Nc2c(O)cc(Cl)c([N+](=O)[O-])c2C2C=CCC21 (stereo not given)	99*	-10	nt	-1	-1	-1	100*	91*
CCCN1CCS(=O)(=O)N(Cc2cn(CC(=O)OCC)nn2)C(C(=O)OC)C1 (stereo not given)	nt	nt	nt	0	2	nt	nt	nt
Cc1cc(NC(=O)c2ccccc2NS(=O)(=O)c2c(C)c(C)cc(C)c2C)no1	6	3	-4	0	-4	0	nt	nt
CCOC(=O)C(=Cc1ccc(-c2ccsc2C(=O)OC)o1)C(=O)OCC	-13	-2	-1	0	6	1	nt	nt
COc1ccc(-c2nnc(SCC(=O)Nc3cccc4ccccc34)n2Cc2ccco2)cc1	nt	nt	nt	-2	1	nt	nt	nt
O=C1Nc2ccccc2C1=Nc1cccc([N+](=O)[O-])c1	-1	0	2	0	-1	1	nt	nt
C#CCNC(=O)C[C@@H]1C(=O)N(CC=C)C2=CCCCC[C@]21C(=O)OC	nt	nt	nt	0	-2	nt	nt	nt
COC(=O)c1cc(-c2ccccc2OC)c(=O)n2c1CCC2	nt	nt	nt	-1	-1	nt	nt	nt
COc1ccccc1C1CC(=O)Oc2cc(C)c(Cl)cc21 (stereo not given)	-15	nt	nt	-1	-2	0	nt	nt
O=C(CSc1nnc(-c2cccs2)n1Cc1ccco1)Nc1ccc(Oc2ccccc2)cc1	nt	nt	nt	-1	1	nt	nt	nt
CCn1c2ccccc2c2cc(NC(=O)CSc3nnnn3-c3ccccc3)ccc21	70	-5	1	-1	0	0	54	21
Cc1cc(C)c(CN2CCN(C(=O)Cn3cnc4c(NCc5ccccc5)ncnc43)CC2)c(C)c1	83*	nt	nt	-6	-10	-5	88*	70
COCCSc1ncccc1-c1nc2ccccc2[nH]1	nt	nt	nt	0	-1	nt	nt	nt
COc1ccc(C(=O)CSc2nnc(-c3cccnc3)n2-c2ccccc2)cc1	nt	nt	nt	-1	-2	nt	nt	nt
Cc1ccc(NC(=O)CCN2C(=O)c3cccc4cccc(c34)C2=O)cc1	-15	-2	-1	0	3	3	nt	nt
S=c1nc2ccccc2c2nc(-c3ccccc3)[nH]n12	83*	-11	1	1	4	0	-56	-63
Cc1nn(-c2ccccc2Cl)c(Cl)c1/C=N/Nc1nc2ccccc2s1	52	-2	-4	-4	-9	-3	77*	67
O=C(Sc1cccc2cccnc12)c1ccccc1Br	100*	4	-5	-2	-11	-4	-24	-39
CC(=O)N1CCN(c2ccc(Oc3ccc([N+](=O)[O-])c(C(F)(F)F)c3)cc2)CC1	100*	-3	2	nt	nt	-4	96*	81*
SMILES	NR2E3 ag-1	JMJD2C inh	NR2E3 ag-2	DAX1 inh-1	SMARCA2 act	DAX1 inh-2	NR2E3 ag conf	VP16 counter
COC(=O)c1cc(-c2cccc(OCc3ccccc3)c2)c(=O)n2c1CCC2	nt	nt	nt	-1	-1	nt	nt	nt
Cc1ccc(/C=C2\SC(N3CCCC3)=NC2=O)cc1	nt	-1	-4	-1	2	nt	nt	nt
CC(C)(C)c1ccc(OCc2ccc(C(=O)NN)o2)cc1	-172	-2	3	1	5	2	nt	nt
Clc1cc2cccnc2c2ncccc12	83*	-7	1	-4	0	0	95*	12
CC(C)(C)c1ccc(CSc2nc(N)cc(=O)[nH]2)cc1	96*	178	0	nt	nt	-3	76*	54
O=C(NC(=S)N1CCN(c2c(Cl)cccc2[N+](=O)[O-])CC1)c1cccs1	54	8	3	0	0	0	39	35
COc1cccc(-c2nc(COc3ccc(Cl)cc3Cl)no2)c1	-24	-2	1	0	4	4	nt	nt
CCCc1nc2oc3c(NCCN(C)C)ncnc3c2c2c1CCCC2	9	6	2	0	2	0	nt	nt
COc1ccc(N2CCN(C(CNC(=O)COc3ccccc3)c3ccco3)CC2)cc1 (stereo not given)	10	91	-2	-2	-3	1	nt	nt
COc1ccc(C2/C=C\CN(C(=O)c3ccccc3)CC(=O)N2Cc2cccc(F)c2)cc1 (stereo not given)	-15	nt	nt	-1	-2	-2	nt	nt
Cc1ccccc1NC(=S)NCCC(c1ccccc1)c1ccccc1	50	2	0	0	-3	2	11	10
COc1cnc(-c2ccccn2)nc1Sc1ccccc1	94*	-1	5	-1	1	-2	35	1
C[C@@H]1NC(=O)[C@H]2C[C@@]3(c4ccccc4)c4ccccc4N[C@H]3N2C1=O	nt	nt	nt	-1	-4	nt	nt	nt
COc1ccc(-c2coc3c(C(=O)NCc4ccc(OC)c(OC)c4)cccc23)c(C)c1	91*	nt	nt	-6	-4	nt	95*	82*
Nn1c(SCC(=O)Nc2ccc(Br)cn2)nnc1-c1n[nH]c2c1CCC2	nt	nt	nt	-2	1	nt	nt	nt
NC(=O)c1ccccc1OCC(=O)N1CCC(Cc2ccccc2)CC1	77*	12	2	-5	-6	-2	92*	74*
CC1=NN(C(N)=S)C(=O)C1N=Nc1c(Cl)cc([N+](=O)[O-])cc1Cl (stereo not given)	83*	3	-2	0	-3	0	-43	-77
CC(/C=N/NC(=O)CSc1nnc(SCc2ccc(C)cc2)s1)=C\c1ccco1	nt	nt	nt	0	-10	nt	nt	nt
COc1ccc(-n2cnnc2SCC(=O)Nc2cc(C(C)(C)C)nn2-c2ccccc2)cc1	66	-2	-1	-1	1	1	20	15
Cc1nnsc1C(=O)NC1CCCc2c1cnn2-c1ccc(F)cc1F (stereo not given)	96*	18	1	-9	-5	-2	71*	64
Cc1cc(C)c(C(N)=O)c(SCC(=O)c2cc(C)c(C)cc2C)n1	-19	13	-2	0	-3	-1	nt	nt
